Assay results from ChEMBL document CHEMBL1155063 (Bioorg Med Chem, 2008).

Key:
[1] = system: NCI-H460; assay: Growth percent of human NCI-H460 cells at 10 uM after 48 hrs by MTT assay; details: NCI-H460, 48 h
[2] = system: ACHN; assay: Cytotoxicity against human ACHN cells at 10 uM after 48 hrs by MTT assay; assay type: functional
Summary of the method: (§1)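 Single-dose screen on the NCI 60-cell-line panel, run to the Developmental Therapeutics Program protocol (one-dose mean graph). Each value is the growth percentage of treated cells against untreated control cells.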

[3] = Cytotoxicity against human TERT immortalized BJ1 cells at 10 uM after 48 hrs by MTT assay relative to control; assay type: cell-based, BJ
Summary of the method: (§2)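 hTERT-immortalized BJ1 fibroblasts were grown in DMEM with 10% FCS, 1 mM pyruvate and 4 mM […]. Cells (about 2 × 10^3 per well) were seeded and held 24 h at 37 °C. Compounds were freshly dissolved in DMSO, diluted into medium and left on the cells 48 h. MTT was added for 4 h, then SDS/DMF lysis buffer for 16 h. Absorbance was read at 550 nm and expressed relative to untreated cells (100%).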

[4] = biological target: T1, Telomerase reverse transcriptase (Homo sapiens, UniProt O14746); assay: Effect on human TERT expressed in BJ1 cells at 10 uM after 24 hrs by SEAP assay relative to control; details: BJ
T1 sequence (O14746 whole entry): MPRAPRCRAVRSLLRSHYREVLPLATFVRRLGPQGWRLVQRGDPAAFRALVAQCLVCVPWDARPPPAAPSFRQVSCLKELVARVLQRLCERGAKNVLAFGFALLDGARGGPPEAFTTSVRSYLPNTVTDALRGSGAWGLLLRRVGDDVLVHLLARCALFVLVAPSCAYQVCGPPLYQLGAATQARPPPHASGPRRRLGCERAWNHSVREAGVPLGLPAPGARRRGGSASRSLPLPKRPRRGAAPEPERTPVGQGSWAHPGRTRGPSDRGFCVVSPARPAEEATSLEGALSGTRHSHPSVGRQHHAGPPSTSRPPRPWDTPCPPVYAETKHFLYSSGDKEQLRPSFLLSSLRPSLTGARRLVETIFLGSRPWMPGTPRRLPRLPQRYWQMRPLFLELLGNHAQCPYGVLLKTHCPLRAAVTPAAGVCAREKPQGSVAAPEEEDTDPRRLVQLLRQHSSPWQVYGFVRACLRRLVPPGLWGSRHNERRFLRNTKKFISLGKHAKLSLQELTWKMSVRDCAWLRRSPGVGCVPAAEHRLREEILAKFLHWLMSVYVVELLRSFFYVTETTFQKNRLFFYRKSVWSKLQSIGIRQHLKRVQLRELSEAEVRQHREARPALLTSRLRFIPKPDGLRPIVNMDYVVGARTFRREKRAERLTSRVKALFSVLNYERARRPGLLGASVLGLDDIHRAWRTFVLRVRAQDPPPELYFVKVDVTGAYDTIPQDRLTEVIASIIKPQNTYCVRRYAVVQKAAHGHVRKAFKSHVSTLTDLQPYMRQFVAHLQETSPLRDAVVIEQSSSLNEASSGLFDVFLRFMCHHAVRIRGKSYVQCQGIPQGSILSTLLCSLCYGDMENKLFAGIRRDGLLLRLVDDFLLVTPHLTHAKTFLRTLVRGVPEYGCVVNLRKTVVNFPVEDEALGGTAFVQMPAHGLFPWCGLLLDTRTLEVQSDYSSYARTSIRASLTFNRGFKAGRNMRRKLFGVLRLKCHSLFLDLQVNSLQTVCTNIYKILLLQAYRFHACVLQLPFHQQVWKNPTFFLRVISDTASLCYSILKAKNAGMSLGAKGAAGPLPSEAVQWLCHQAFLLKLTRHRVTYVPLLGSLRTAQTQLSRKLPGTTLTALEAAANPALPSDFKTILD

[5] = Cytotoxicity against human H1299 cells at 100 uM after 48 hrs by MTT assay realtive to control; assay type: functional; details: NCI-H1299, 48 h
Summary of the method: (§3)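 H1299 non-small-cell lung cells were kept in RPMI 1640 with 10% FBS and penicillin/streptomycin at 37 °C under 5% CO2. About 2 × 10^3 cells per well were pre-incubated for 24 h. Compound was added from freshly made DMSO solution diluted in complete medium and left for 48 h. MTT was then added for 4 h at 37 °C, followed by 20% SDS/50% DMF lysis buffer for 16 h at 37 °C, and absorbance read at 550 nm.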

[6] = system: 786-0; assay: Cytotoxicity against human 786-0 cells at 10 uM after 48 hrs by MTT assay; assay type: functional; details: 786-0, 48 h
Summary of the method: as §1

[7] = system: UACC-62; assay: Cytotoxicity against human UACC62 cells at 10 uM after 48 hrs by MTT assay; assay type: functional; details: UACC-62, 48 h, values are per cent of control
Summary of the method: (§4)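 Single-dose screen in the NCI 60-cell-line panel, run according to the Developmental Therapeutics Program protocol (one-dose mean graph). The result is the growth percentage of treated cells relative to untreated control cells.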

[8] = Cytotoxicity against human H1299 cells at 10 uM after 48 hrs by MTT assay realtive to control; assay type: functional; details: NCI-H1299, 48 h
Summary of the method: as §3

[9] = system: SNB-75; assay: Cytotoxicity against human SNB75 cells at 10 uM after 48 hrs by MTT assay; assay type: functional; details: SNB-75, 48 h, values are per cent of control
Summary of the method: as §4

[10] = biological target: T1, Telomerase reverse transcriptase; assay: Effect on human TERT expressed in BJ1 cells at 100 uM after 24 hrs by SEAP assay relative to control; details: BJ
[11] = system: MDA-MB-435; assay: Cytotoxicity against human MDA-MB-435 cells at 10 uM after 48 hrs by MTT assay; assay type: functional; details: MDA-MB-435, 48 h
Summary of the method: as §1

[12] = biological target: T1, Telomerase reverse transcriptase; assay: Effect on human TERT expressed in BJ1 cells at 1 uM after 24 hrs by SEAP assay realtive to control; details: BJ
[13] = system: DU-145; assay: Cytotoxicity against human DU145 cells at 10 uM after 48 hrs by MTT assay; assay type: functional; details: DU-145, 48 h, values are per cent of control
Summary of the method: as §1

[14] = system: RPMI-8226; assay: Cytotoxicity against human RPMI-8226 cells at 10 uM after 48 hrs by MTT assay; assay type: functional; details: RPMI-8226, 48 h
Summary of the method: as §1

[15] = system: OVCAR-4; assay: Cytotoxicity against human OVCAR4 cells at 10 uM after 48 hrs by MTT assay; assay type: functional; details: OVCAR-4, 48 h
Summary of the method: as §1

[16] = system: BT-549; assay: Cytotoxicity against human BT549 cells at 10 uM after 48 hrs by MTT assay; assay type: functional; details: BT-549, 48 h
Summary of the method: as §1

[17] = system: OVCAR-8; assay: Cytotoxicity against human OVCAR8 cells at 10 uM after 48 hrs by MTT assay; assay type: functional; details: OVCAR-8, 48 h
Summary of the method: as §1

[18] = system: HCT-15; assay: Growth percent of human HCT15 cells at 10 uM after 48 hrs by MTT assay; details: HCT-15, 48 h
[19] = system: MDA-MB-231; assay: Cytotoxicity against human MDA-MB-231/ATCC cells at 10 uM after 48 hrs by MTT assay; assay type: functional; details: MDA-MB-231, 48 h
Summary of the method: as §1

[20] = system: T47D; assay: Cytotoxicity against human T47D cells at 10 uM after 48 hrs by MTT assay; assay type: functional
Summary of the method: as §4

[21] = system: TK-10; assay: Cytotoxicity against human TK10 cells at 10 uM after 48 hrs by MTT assay; assay type: functional; details: TK-10, 48 h, values are per cent of control
Summary of the method: as §4

[22] = system: MOLT-4; assay: Cytotoxicity against human MOLT4 cells at 10 uM after 48 hrs by MTT assay; assay type: functional; details: MOLT-4, 48 h
Summary of the method: as §1

[23] = system: UO-31; assay: Cytotoxicity against human UO31 cells at 10 uM after 48 hrs by MTT assay; assay type: functional; details: UO-31, 48 h, values are per cent of control
Summary of the method: as §4

[24] = Cell viability of human H1299 cells at 1 uM after 48 hrs by MTT assay relative to control; details: NCI-H1299, 48 h
[25] = system: EKVX; assay: Cytotoxicity against human EKVX cells at 10 uM after 48 hrs by MTT assay; assay type: functional
Summary of the method: as §1

[26] = system: SF-268; assay: Cytotoxicity against human SF268 cells at 10 uM after 48 hrs by MTT assay; assay type: functional; details: SF-268, 48 h, values are per cent of control
Summary of the method: as §1

[27] = Cytotoxicity against human TERT immortalized BJ1 cells at 1 uM after 48 hrs by MTT assay relative to control; assay type: cell-based, BJ
Summary of the method: as §2

[28] = system: CCRF-CEM; assay: Cytotoxicity against human CCRF-CEM cells at 10 uM after 48 hrs by MTT assay; assay type: functional
Summary of the method: as §1

[29] = system: UACC-257; assay: Cytotoxicity against human UACC257 cells at 10 uM after 48 hrs by MTT assay; assay type: functional; details: UACC-257, 48 h, values are per cent of control
Summary of the method: as §4

[30] = biological target: T1, Telomerase reverse transcriptase; assay: Effect on human TERT expressed in H1299 cells at 1 uM after 24 hrs by SEAP assay relative to control
[31] = system: M14; assay: Cytotoxicity against human M14 cells at 10 uM after 48 hrs by MTT assay; assay type: functional; details: M14, 48 h, values are per cent of control
Summary of the method: as §1

[32] = system: HCT-29; assay: Growth percent of human HCT29 cells at 10 uM after 48 hrs by MTT assay; details: HCT-29, 48 h
[33] = system: SN12C; assay: Cytotoxicity against human SN12C cells at 10 uM after 48 hrs by MTT assay; assay type: functional
Summary of the method: as §1

SMILES	growth percent at 10 µM [1] [%]	growth percent at 10 µM [2] [%]	viability at 48 h, 10 µM [3] [%]	viability at 100 µM [5] [%]	growth percent at 10 µM [6] [%]	growth, % of control at 10 µM [7] [%]	viability at 10 µM [8] [%]	growth, % of control at 10 µM [9] [%]	growth percent at 10 µM [11] [%]	growth, % of control at 10 µM [13] [%]	growth percent at 10 µM [14] [%]	growth percent at 10 µM [15] [%]	growth percent at 10 µM [16] [%]	growth percent at 10 µM [17] [%]	growth percent at 10 µM [18] [%]	growth percent at 10 µM [19] [%]	growth percent at 10 µM [20] [%]	growth, % of control at 10 µM [21] [%]	growth percent at 10 µM [22] [%]	growth, % of control at 10 µM [23] [%]	other results
CCN(CC)CCC(=O)Nc1ccc2c(c1)C(=O)c1cc(NC(=O)CCN(CC)CC)ccc1C2=O	9.5	11.1	55	1	24.7	44.5	41	46.6	71.1	10.2	-29	24.9	57	4.3	17.4	31.3	68.6	17.2	5.42	-31.5	residual activity [4]: 49%; residual activity [10]: 37%; residual activity [12]: 84%; cell viability at 1 µM [24]: 106%; growth percent at 10 µM [25]: 60%; growth, % of control at 10 µM [26]: 35.2%; viability at 48 h, 1 µM [27]: 103%; growth percent at 10 µM [28]: -6.02%; growth, % of control at 10 µM [29]: -14.5%; residual activity [30]: 76%; growth, % of control at 10 µM [31]: 62.8%; growth percent at 10 µM [32]: 3.3%; growth percent at 10 µM [33]: 8.63%
O=C(CCN1CCCC1)Nc1ccc2c(c1)C(=O)c1cc(NC(=O)CCN3CCCC3)ccc1C2=O	25.5	29.6	68	12	40.5	42.7	54	77.5	68.8	29.5	47.9	49.8	76.9	19.6	56.1	30.5	59	31.2	23	5.27	residual activity [4]: 67%; residual activity [10]: 109%; cell viability at 1 µM [24]: 87%; growth percent at 10 µM [25]: 58.7%; growth, % of control at 10 µM [26]: 26.7%; viability at 48 h, 1 µM [27]: 82%; growth percent at 10 µM [28]: 3.74%; growth, % of control at 10 µM [29]: -17.9%; residual activity [30]: 73%; growth, % of control at 10 µM [31]: 53.9%; growth percent at 10 µM [32]: 19.5%; growth percent at 10 µM [33]: 6.68%
O=C1c2ccc(NC(=O)C3CC3)cc2C(=O)c2cc(NC(=O)C3CC3)ccc21	89	86.7	44	43	94.9	81	36	89.2	97.3	98.8	88.4	97.5	92.5	94.3	86.3	97	79.8	136	94.3	95.5	cell viability at 1 µM [24]: 46%; growth percent at 10 µM [25]: 94.3%; growth, % of control at 10 µM [26]: 95.1%; viability at 48 h, 1 µM [27]: 60%; growth percent at 10 µM [28]: 90.7%; growth, % of control at 10 µM [29]: 108%; residual activity [30]: 80%; growth, % of control at 10 µM [31]: 98.9%; growth percent at 10 µM [32]: 106%; growth percent at 10 µM [33]: 82.9%
CC(=O)Nc1ccc2c(c1)C(=O)c1cc(NC(C)=O)ccc1C2=O	109	96.9	91	55	97.7	101	83	107	109	117	121	104	93.3	99.8	93.9	104	96.2	118	97	96.4	residual activity [4]: 117%; residual activity [10]: 117%; residual activity [12]: 123%; cell viability at 1 µM [24]: 117%; growth percent at 10 µM [25]: 95.3%; growth, % of control at 10 µM [26]: 114%; viability at 48 h, 1 µM [27]: 106%; growth percent at 10 µM [28]: 99.8%; growth, % of control at 10 µM [29]: 27%; residual activity [30]: 97%; growth, % of control at 10 µM [31]: 105%; growth percent at 10 µM [32]: 107%; growth percent at 10 µM [33]: 113%
